From PubChem
EBV gp42 inh – EBV gp42 inhibition; Q1HVG2; Fluorescence polarization binding assay, mP read-out; inhibition, % (tested at 21.74 µM); 220,000 compounds, 0.42% hits; AID 1085; in the data active means inhibition above about 50%
LANA DNA inh – KSHV C-LANA DNA binding inhibition. MBP-C-LANA/FAM-LBS DNA binding, fluorescence polarization. 340,000 compounds, 0.078% hits. inhibition, % at 9 µM;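 active means highest replicate inhibition at or above 60% at 9 µM, even if other replicates fall short; inactive means all replicates below 60% inhibition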;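 further: 0% = neutral control wells and 100% = 4 µM acridine orange control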
Keap1-Nrf2 PPI – inhibitors of human Keap1-Nrf2 protein-protein interaction; 340,000 compounds, 0.15% hits; Keap1 Kelch-Nrf2 peptide fluorescence polarization, 1536-well; inhibition, % at 9.4 µM; Q14145; in the data active means inhibition above about 12%; inconclusive means no clear call, values can overlap the other calls; inactive means below about 7.3%;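 further: human Keap1 Kelch domain with fluorescein labeled Nrf2 9mer peptide probe; 0% = neutral control wells and 100% = peptide positive control; higher means more block of Keap1 binding to Nrf2 peptide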
GRK2 inh – blocks RNA aptamer binding to human GRK2. inhibition of aptamer binding, % at 10 µM. AID 488847. 330,000 compounds, 0.59% hits. bead flow cytometry, FAM-aptamer displacement from GRK2;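 active means inhibition of aptamer binding above 40%, roughly 3 SD of noise, on plates passing a quality check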;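 further: median bead fluorescence of bound FAM aptamer so fluorescent compounds give negative values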
T cell HTS – T cell immune modulators affecting CD8 T cell-vesicle binding. AID 2052. 330,000 compounds, 0.068% hits. response (vesicle binding), % at 7 µM. 2C CD8+ T cell-vesicle binding, flow cytometry; stronger effect = lower value;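 active means response, share of CD8 T cells binding vesicles, and their 90th percentile fluorescence all below set limits, cut at about 80% in these data, passing the limit was not always enough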;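 further: values below 100% mean blocked vesicle binding to the CD8+ T cells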
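Read-out – percent CD8+ FL2 mean versus row control · System – murine 2C transgenic CD8+ T lymphocytes · Times – 1.5 h cell–vesicle binding at 37 °C, then 20 min icy labelling · Control set – naked vesicles low, QL9 vesicles with vehicle high · Detection – cytometric PE anti-B7-1 and Alexa647 anti-CD8 signals after 1% paraformaldehyde fixation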
MEX-5 binding – C. elegans MEX-5 TCR-2 RNA binding activity. 300,000 compounds, 0.38% hits. activity score (negative = inhibition of binding), % at 10 µM. MEX-5/FITC-TCR2 RNA binding, fluorescence polarization; stronger effect = lower value;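 active means inhibition past about -25% in most replicates, and total fluorescence under double the plate's negative control median, limit read from the data; inconclusive means replicates evenly split on the limit, or fluorescence at least double controls; inactive means too little inhibition in most replicates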;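 further: 0% = DMSO and -100% = 5 µM competing unlabeled TCR2 RNA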
Target sequence (Q9XUB2 whole entry, looked up): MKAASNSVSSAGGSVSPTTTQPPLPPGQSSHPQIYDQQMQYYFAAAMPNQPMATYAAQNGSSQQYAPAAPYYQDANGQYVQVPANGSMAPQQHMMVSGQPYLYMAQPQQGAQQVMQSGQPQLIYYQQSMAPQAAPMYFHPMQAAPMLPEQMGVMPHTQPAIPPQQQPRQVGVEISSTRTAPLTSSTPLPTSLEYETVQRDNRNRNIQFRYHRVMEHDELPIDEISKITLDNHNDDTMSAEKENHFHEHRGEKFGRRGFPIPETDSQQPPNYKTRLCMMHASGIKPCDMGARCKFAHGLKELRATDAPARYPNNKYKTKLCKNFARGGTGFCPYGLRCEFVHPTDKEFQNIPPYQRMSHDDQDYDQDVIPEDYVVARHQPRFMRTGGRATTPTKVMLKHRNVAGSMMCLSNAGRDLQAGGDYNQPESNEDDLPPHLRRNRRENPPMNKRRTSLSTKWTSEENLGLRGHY
* hit, by the source's call; i = inactive; ? = inconclusive; nt = no result shown. In the library only some 1.3% were active in any assay of this set; here they are far more common.

SMILES	EBV gp42 inh	LANA DNA inh	Keap1-Nrf2 PPI	GRK2 inh	T cell HTS	MEX-5 binding
O=C(NNC(=O)c1ccccc1Cl)c1csc(N2CCOCC2)n1	nt	0	-1	2	402	-17
CNC(=S)NN(c1ccccc1)c1ccccc1	84*	1	-9	0	578	2
O=C(O)C1Nc2c(Cl)cc(Cl)cc2C2C=CCC12 (stereo unspecified)	nt	26	4	72*	595	-73*
CCOc1ccccc1NC1=C(Cl)C(=O)N(c2ccc(OC)cc2)C1=O	-5	0	-2	0	352	-1
CC(=C/C(=O)O)/C=C/c1ccc(Cl)o1	-13	8	3	30	392	-6
CC1=[N+](C)N(c2ccccc2)C(=O)C1N=C/C=C/c1ccccc1 (stereo unspecified)	-9	71*	-5	6	546	-1
O=C(N/N=C/c1oc(O)c2ccccc12)c1ccccc1O	-8	2	-2	0	172	-34*
COc1ccc(NC(=O)COC(=O)c2cc3c(s2)CCC3)cc1	nt	6	-6	43*	482	nt
N#CC1(C#N)COC23CCCCC2C1(C#N)C(=N)O3 (stereo unspecified)	-5	45	21*	1	413	-2
CCCOc1ccc(N2C(=O)CC(N(C(=O)c3ccco3)c3ccc(OCCC)cc3)C2=O)cc1 (stereo unspecified)	-4	-2	-3	0	0.0*	0
CC1CCCCN1Cc1nc2c(c(=O)n(C)c(=O)n2C)n1CCCc1ccccc1 (stereo unspecified)	nt	20	0	0	164	3
CCOC(=O)c1oc2cc(OCC(=O)OC)ccc2c(=O)c1-c1ccc(OC)c(OC)c1	51*	3	0	1	247	0
CCn1cc(S(=O)(=O)NC(C)c2cc(OC)ccc2OC)cn1 (stereo unspecified)	nt	-1	0	0	297	2
C=C(C)C(=O)Nc1ccc2c(c1)OCCOCCOCCO2	-19	28	-3	93*	380	-1
COc1ccc(-c2cc(CNS(=O)(=O)c3ccc(NC(C)=O)cc3)on2)cc1	nt	-3	1	3	0.0*	1
Cc1[nH][nH]c(=O)c1/C=N/N1CCOCC1	-12	0	4	2	214	-27*
Cc1noc(C)c1S(=O)(=O)Nc1c(C)n(C)n(-c2ccccc2)c1=O	-2	1	2	0	189	0
CNC(=O)c1c(NC(=O)c2ccc(S(=O)(=O)N3CCCCC3C)cc2)sc2c1CCN(C)C2 (stereo unspecified)	nt	-4	-15	2	408	-26*
COc1ccc(C(=O)N2CC3(CC(c4cccc(NC(=O)CC(c5ccccc5)c5ccccc5)c4)=NO3)C[C@H]2C(N)=O)cc1 (stereo partly specified)	-7	0	-5	6	339	-1
N#C/C(=C/c1ccc(-c2ccccc2)o1)c1nc(-c2cccs2)cs1	99*	3	-4	4	296	nt
Cn1c(=O)c2[nH]c(N/N=C(/C#N)C(N)=O)nc2n(C)c1=O	-5	nt	nt	0	289	-27*
COC(=O)c1ccc(OC)c(CSc2nnc(COc3ccc(Cl)cc3)o2)c1	0	1	-1	0	100	3
CCn1c(=O)n(CC)c2cc(NC(=O)c3ccccc3Cl)ccc21	nt	0	-1	0	168	0
O=c1c2ccccc2oc2ccc(NCCCn3ccnc3)cc12	nt	1	-5	0	312	-27*
CCN(C(=O)Cc1c(C(=O)O)n(C)c2ccccc12)c1cc(OC)ccc1OC	nt	-2	-1	2	311	-2
SMILES	EBV gp42 inh	LANA DNA inh	Keap1-Nrf2 PPI	GRK2 inh	T cell HTS	MEX-5 binding
Cc1ccc(N2NC(=O)/C(=C/c3ccc(-c4ccc(Cl)c(C(=O)O)c4)o3)C2=O)cc1	8	1	0	0	334	-4
ClCc1nc2ccccc2n1Cc1ccccc1	nt	5	-2	0	304	-66*
Cc1cccc(N(C(=O)c2snc(C(N)=O)c2N)C(C(=O)NCC2CCCO2)c2ccc(N(C)C)cc2)c1C (stereo unspecified)	nt	0	1	99*	0.0*	1
COC(=O)N/N=C1/C/C(=N\NC(=O)OC)c2ccccc21	5	0	-3	0	230	3
O=C(Nc1ccccc1)c1cccc(NC(=O)c2ccco2)c1	nt	-1	-5	2	294	1
O=C(NNC(=O)c1ccccc1O)c1ccco1	-7	1	1	0	217	-29*
Oc1c(Br)cc(Br)c(/C=N/n2c(-c3ccccc3)n[nH]c2=S)c1Br	nt	3	2	0	323	-37*
NS(=O)(=O)c1ccc(NC(=O)CSc2ccccc2)cc1	-2	3	1	0	320	-4
COc1ccc(C(CC(=O)N2CCCC2)c2c(OC)cc(OC)c3c(-c4ccccc4)cc(=O)oc23)cc1 (stereo unspecified)	82*	-1	-1	12	288	4
O=C(Nc1ccccc1)c1ccc(-n2cnnn2)cc1	nt	0	-4	5	227	-1
CC1(C)CCCN(C(=O)c2coc(=O)c(Br)c2)C1	52*	64*	-4	nt	nt	-28*
CC(C)CC(=O)Nc1ccc2oc(-c3ccncc3)nc2c1	-6	-2	-4	1	195	-2
Cc1nnc(NC(=O)CSc2nccn2Cc2ccc(F)cc2)s1	nt	2	-5	42*	359	0
NC(=O)CSc1nnc2sc3ccccc3n12	-21	1	-4	3	79*	0
COc1cccc(CN(C)S(=O)(=O)c2ccc3c(c2)OCCO3)c1	nt	0	0	nt	nt	nt
CCN(CC)c1ccc(/C=N/NC(=S)NCc2ccccc2)c(O)c1	0	1	-4	42*	429	-4
Oc1oc(-c2ccccc2Br)nc1C=Nc1ccc(Br)cn1	-45	0	1	0	166	-2
CC1(C)CC(=O)C2=C(C1)N(c1ccc(F)cc1)C(=O)C2(NC(=O)c1ccccc1F)C(F)(F)F (stereo unspecified)	-14	1	-1	0	325	-2
CC(C)[C@H](NC(=O)C1CC(=O)N(c2ccc3c(c2)OCCO3)C1)C(=O)NC1CCCC1 (stereo partly specified)	nt	-1	-2	0	402	-1
Cc1ccc2c(c1)C(c1ccc(O)cc1)(c1ccc(O)cc1)C(=O)N2C	10	1	1	2	239	1
CC(C)(C)C(=O)Nc1cccc(C(=O)c2cccc(NC(=O)C(C)(C)C)c2)c1	6	0	-7	1	386	1
CC(C)OC(=O)CNc1n[nH]c(=S)[nH]c1=O	-10	1	-1	nt	nt	-2
Cc1ccccc1NC(=O)Nc1ccccn1	nt	2	-6	0	490	3
